{
  "source": "ChEMBL document CHEMBL1157724",
  "about": "(Bioorg Med Chem, 2010)",
  "key": {"[1]": {"biological_target": "T1, DNA topoisomerase 2-alpha (Homo sapiens, UniProt P11388)", "T1 sequence (P11388 whole entry)": "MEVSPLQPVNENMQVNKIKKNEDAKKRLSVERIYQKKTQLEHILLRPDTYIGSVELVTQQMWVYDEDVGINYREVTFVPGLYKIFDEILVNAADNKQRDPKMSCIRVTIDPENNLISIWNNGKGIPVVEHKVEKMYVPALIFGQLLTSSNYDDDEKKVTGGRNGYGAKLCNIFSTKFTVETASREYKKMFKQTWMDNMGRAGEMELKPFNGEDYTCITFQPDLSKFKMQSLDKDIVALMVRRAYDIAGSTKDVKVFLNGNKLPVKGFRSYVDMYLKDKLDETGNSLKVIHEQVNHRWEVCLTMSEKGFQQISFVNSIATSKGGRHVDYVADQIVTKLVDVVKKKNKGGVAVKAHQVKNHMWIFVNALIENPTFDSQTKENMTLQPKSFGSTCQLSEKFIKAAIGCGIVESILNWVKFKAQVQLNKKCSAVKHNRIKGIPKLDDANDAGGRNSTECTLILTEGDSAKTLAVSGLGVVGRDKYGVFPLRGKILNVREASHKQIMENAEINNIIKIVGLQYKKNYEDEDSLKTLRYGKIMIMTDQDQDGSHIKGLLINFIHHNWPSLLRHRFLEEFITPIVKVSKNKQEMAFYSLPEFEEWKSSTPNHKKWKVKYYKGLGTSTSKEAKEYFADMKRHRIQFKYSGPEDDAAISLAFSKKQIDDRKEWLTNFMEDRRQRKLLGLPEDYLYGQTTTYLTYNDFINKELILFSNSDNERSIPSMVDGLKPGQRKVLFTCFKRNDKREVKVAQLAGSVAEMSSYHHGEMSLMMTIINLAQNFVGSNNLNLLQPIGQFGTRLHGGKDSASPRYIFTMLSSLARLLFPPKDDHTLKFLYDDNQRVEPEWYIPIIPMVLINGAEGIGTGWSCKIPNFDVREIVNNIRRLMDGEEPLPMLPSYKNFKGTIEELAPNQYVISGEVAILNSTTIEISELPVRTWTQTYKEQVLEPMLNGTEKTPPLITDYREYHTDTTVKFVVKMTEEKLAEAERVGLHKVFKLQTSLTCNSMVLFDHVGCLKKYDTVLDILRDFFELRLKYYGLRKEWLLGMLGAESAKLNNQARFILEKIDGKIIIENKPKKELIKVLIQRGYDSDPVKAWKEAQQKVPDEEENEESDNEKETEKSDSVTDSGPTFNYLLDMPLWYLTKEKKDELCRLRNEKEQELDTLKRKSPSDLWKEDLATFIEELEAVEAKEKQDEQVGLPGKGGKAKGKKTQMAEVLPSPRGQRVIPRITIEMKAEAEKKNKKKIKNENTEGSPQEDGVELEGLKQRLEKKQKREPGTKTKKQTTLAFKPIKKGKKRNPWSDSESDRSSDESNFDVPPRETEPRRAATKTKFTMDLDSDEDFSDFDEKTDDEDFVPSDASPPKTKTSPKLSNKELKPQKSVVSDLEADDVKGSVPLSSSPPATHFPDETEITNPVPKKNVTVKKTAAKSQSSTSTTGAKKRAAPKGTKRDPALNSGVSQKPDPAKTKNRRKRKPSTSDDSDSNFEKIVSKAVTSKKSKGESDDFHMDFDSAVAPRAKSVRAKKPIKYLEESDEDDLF", "experiment": "Inhibition of DNA topoisomerase 2alpha-mediated pBR322 DNA cleavage at 50 uM by SDS-PAGE", "summary_of_the_method": "(§1)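 Topoisomerase IIα (150 ng) with 80 ng pBR322 and 0.5 mM ATP in pH 8.0 Tris/KCl/NaCl/MgCl2/glycerol buffer. Drug added last from DMSO. Incubated 10 min at 37°C, quenched with SDS/EDTA, then proteinase K 30 min at 55°C. Linear DNA resolved on a 1.2% agarose ethidium bromide gel against a HindIII-linearised pBR322 marker.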"}, "[2]": {"biological_target": "T1, DNA topoisomerase 2-alpha", "experiment": "Inhibition of DNA topoisomerase 2alpha-mediated pBR322 DNA cleavage at 20 uM by SDS-PAGE"}, "[3]": {"biological_target": "T1, DNA topoisomerase 2-alpha", "experiment": "Inhibition of DNA topoisomerase 2alpha-mediated pBR322 DNA cleavage at 100 uM by SDS-PAGE", "summary_of_the_method": "as §1"}, "[4]": {"biological_target": "T1, DNA topoisomerase 2-alpha", "experiment": "Inhibition of DNA topoisomerase 2alpha in human K562 cells assessed as protein-DNA covalent complex formation under UV irradiation by scintillation counting", "type": "cell-based", "summary_of_the_method": "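Radiolabelled K562 cells (1.5×10^6/ml, pH 7.4 buffer) given compound (2.5–20 μM), then irradiated or not at 365 nm for 5 min from 16 mm. Incubated 60 min at 37°C in the dark. SDS/KCl-precipitated protein-DNA complexes measured by scintillation, with 3H normalised to 14C. Nine experiments on different days. Paired t-tests of UV versus no UV at each concentration.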"}, "[5]": {"biological_target": "T1, DNA topoisomerase 2-alpha", "experiment": "Ratio of etoposide IC50 to IC50 for drug against human DNA topoisomerase 2alpha-mediated decatenation of kinetoplast plasmid DNA by fluorescent plate reader"}, "[6]": {"biological_target": "T1, DNA topoisomerase 2-alpha", "experiment": "Inhibition of DNA topoisomerase 2alpha in human K-VP.5 cells assessed as decrease in protein-DNA covalent complex formation at 80 uM by scintillation counting", "type": "cell-based", "summary_of_the_method": "(§2)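 K562 or K/VP.5 cells prelabelled 24 h with [3H]thymidine and [14C]leucine. Cells held at 1.5×10^6/ml in HEPES-buffered saline-glucose pH 7.4 and exposed to compound for 60 min at 37°C in the dark. Protein-DNA complexes precipitated with SDS/KCl after lysis and DNA shearing, and counted by scintillation. 3H normalised to 14C protein.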"}, "[7]": {"biological_target": "T1, DNA topoisomerase 2-alpha", "experiment": "Inhibition of DNA topoisomerase 2alpha in human K562 cells assessed as protein-DNA covalent complex formation at 80 uM by scintillation counting", "type": "cell-based", "summary_of_the_method": "as §2"}, "[8]": {"biological_target": "T1, DNA topoisomerase 2-alpha", "conditions": "K562, 25 uM"}, "[9]": {"biological_target": "T1, DNA topoisomerase 2-alpha", "conditions": "K562, 50 uM"}, "[10]": {"biological_target": "T1, DNA topoisomerase 2-alpha", "conditions": "50 uM"}, "K562": {"system": "K562", "experiment": "Cytotoxicity against human K562 cells after 72 hrs by MTS assay", "type": "functional, cell-based", "conditions": "K562, 72 h", "summary_of_the_method": "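K562 cells in αMEM with 10% fetal calf serum, 37°C, 5% CO2. Exponentially growing cells seeded at 6000/well. Compound added from DMSO stock (final DMSO 0.5% v/v), continuous exposure for 72 h. MTS added for a further 3 h and absorbance read. Three replicates per concentration. IC50 from a four-parameter logistic fit.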"}},
  "note": "Activity calls are given as the source filed them. The calls are words filed in the database; no cut-off is given here.",
  "data": [
    {"smiles": "CC[C@@]1(O)C(=O)OCc2c1cc1n(c2=O)Cc2cc3ccccc3nc2-1", "values": [
      {"measurement": "inhibition", "setting": "[1]", "value": 40, "unit": "%"}
    ]},
    {"smiles": "COc1cc([C@@H]2c3cc4c(cc3[C@@H](NC(=O)c3ccc(C5(C(F)(F)F)N=N5)cc3)[C@H]3COC(=O)[C@H]23)OCO4)cc(OC)c1O", "note": "[DIAZIRINE]", "values": [
      {"measurement": "inhibition", "setting": "[1]", "value": "Active"},
      {"measurement": "inhibition", "setting": "[2]", "value": "inactive"},
      {"measurement": "inhibition", "setting": "[3]", "value": "Active"},
      {"measurement": "inhibition", "setting": "[4]", "value": "Dose-dependent effect"},
      {"measurement": "Ratio IC50", "setting": "[5]", "value": 2},
      {"measurement": "inhibition", "setting": "[6]", "value": "Active"},
      {"measurement": "inhibition", "setting": "[7]", "value": "Active"}
    ]},
    {"smiles": "COc1cc([C@@H]2c3cc4c(cc3[C@@H](O[C@@H]3O[C@@H]5CO[C@@H](C)O[C@H]5[C@H](O)[C@H]3O)[C@H]3COC(=O)[C@H]23)OCO4)cc(OC)c1O", "note": "[ETOPOSIDE]", "values": [
      {"measurement": "inhibition", "setting": "[2]", "value": "inactive"},
      {"measurement": "inhibition", "setting": "[8]", "value": "inactive"},
      {"measurement": "inhibition", "setting": "[9]", "value": "Active"},
      {"measurement": "inhibition", "setting": "[3]", "value": "Active"},
      {"measurement": "inhibition", "setting": "[10]", "value": "Active"},
      {"measurement": "IC50", "setting": "K562", "value": 420, "unit": "nM"}
    ]}
  ]
}
